Measurements reported in ChEMBL document CHEMBL2406994, “Novel triple reuptake inhibitors with low risk of CAD associated liabilities: design, synthesis and biological activities of 4-[(1S)-1-(3,4-dichlorophenyl)-2-methoxyethyl]piperidine and related compounds” (Bioorg Med Chem, 2013).
Active and inactive are the calls of the source. The rule behind the calls is not given here.

Legend:
[1] = test system: Mus musculus; test: Antidepressant activity in ICR mouse assessed as DA level at 10 mg/kg, po after 120 mins by microdialysis relative to control; type: functional
Summary of the method: (§1)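 Male 6-week-old ICR mice; probe implanted stereotaxically into medial prefrontal cortex under pentobarbital, 1 day recovery. Perfusion with Ringer at 2 µL/min; after ≥120 min stabilisation, dialysate collected every 20 min. Baseline from mean of three stable samples. Drug in water given orally at 10 mL/kg; collection continued 120 min. 5-HT, NE and DA measured by HPLC with electrochemical detection.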

[2] = test system: Mus musculus; test: Antidepressant activity in ICR mouse assessed as NE level at 10 mg/kg, po after 120 mins by microdialysis relative to control; type: functional; summary of the method: as §1
[3] = test system: Mus musculus; test: Antidepressant activity in ICR mouse assessed as 5-HT level at 10 mg/kg, po after 120 mins by microdialysis relative to control; type: functional; summary of the method: as §1
[4] = test system: Mus musculus; test: Ex vivo receptor occupancy of DAT in po dosed ICR mouse after 1 hr in presence of [3H]-WIN35428; type: functional, organism-based
Summary of the method: (§2)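 Oral dosing in mice; 1 h later, frontal cortex and striatum dissected. Unwashed homogenate incubated with [³H]-citalopram (25 nM, SERT), [³H]-nisoxetine (25 nM, NET) or [³H]-WIN35428 (50 nM, DAT). Occupancy taken as percent inhibition of specific binding.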

[5] = test system: Mus musculus; test: Ex vivo receptor occupancy of NET in po dosed ICR mouse after 1 hr in presence of [3H]-nisoxetine; type: functional, organism-based; summary of the method: as §2
[6] = test system: Mus musculus; test: Ex vivo receptor occupancy of SERT in po dosed ICR mouse after 1 hr in presence of [3H]-citalopram; type: functional, organism-based; summary of the method: as §2
[7] = test system: Mus musculus; test: Antidepressant activity in ICR mouse assessed as reduction in immobility rate at 10 mg/kg, po after 60 mins by tail suspension test; type: functional, organism-based; set-up: dose 10 mg/kg
Summary of the method: (§3)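 Male 7-week-old ICR mice, n = 11/group. Drug or vehicle (distilled water) given orally at 10 mL/kg; test run 60 min later. Mice hung by the tail from a strain-gauge hook, and immobility scored from load variation over a 10 min test. Average immobility ratio (%) per group; significance by parametric Williams' test, P < .025.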

[8] = test system: Mus musculus; test: Antidepressant activity in po dosed ICR mouse assessed as immobility rate after 60 mins by tail suspension test; type: functional, organism-based; summary of the method: as §3
[9] = test system: Mus musculus; test: Antidepressant activity in orally dosed ICR mouse after 60 mins by tail suspension test; type: functional; settings: po, 1 h, read-out: MED; summary of the method: as §3
[10] = biological target: hERG (KCNH2) (Homo sapiens, UniProt Q12809); test: Inhibition of human ERG channel at 10 uM by ionworks assay relative to control
Summary of the method: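 hERG current measured on IonWorks Quattro with test compound at 10 µM. Expressed as % inhibition.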

[11] = biological target: CYP2D6 (Homo sapiens, UniProt P10635); test: Inhibition of CYP2D6 (unknown origin) assessed as 1'-hydroxybufuralol production at 10 uM after 20 mins by LC/MS/MS analysis relative to control; type: ADME; settings: probe bufuralol (measured as 1'-hydroxybufuralol production)
Summary of the method: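 10 µmol/L bufuralol incubated with 2 nmol/L CYP2D6 from insect cells expressing the enzyme, with 10 µmol/L test compound, for 20 min at 37 °C. 1'-hydroxybufuralol quantified by LC/MS/MS. Expressed as % inhibition.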

[12] = biological target: Sodium-dependent dopamine transporter (Homo sapiens, UniProt Q01959); test: Displacement of [3H]-dopamine from human DAT expressed in CHO cells by TopCounting analysis; type: cell-based
Summary of the method: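 CHO cells stably expressing human DAT, plated overnight at 3 × 10⁵ cells/mL in HEPES-buffered saline with 0.5% BSA. Compound added, then [³H]-dopamine (200 nM diluted stock) with cold dopamine. Uptake for 60 min, two PBS washes, scintillation counting. Activity relative to 100 µM nomifensine as 100%. IC50 and 95% CI from n = 2.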

[13] = biological target: Sodium-dependent noradrenaline transporter (Homo sapiens, UniProt P23975); test: Displacement of [3H]-norepinephrine from human NET expressed in CHO cells by TopCounting analysis; type: cell-based
Summary of the method: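 CHO cells stably expressing human NET, plated overnight at 3 × 10⁵ cells/mL in HEPES-buffered saline with 0.5% BSA. Compound added, then [³H]-norepinephrine (200 nM diluted stock). Uptake stopped at 45 min with two PBS washes, then scintillation counting. IC50 and 95% CI from n = 2.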

[14] = biological target: Sodium-dependent serotonin transporter (Homo sapiens, UniProt P31645); test: Displacement of [3H]-hydroxytryptamine from human SERT expressed in CHO cells by TopCounting analysis; type: cell-based
Summary of the method: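 CHO cells stably expressing human SERT, plated overnight at 3 × 10⁵ cells/mL in HEPES-buffered saline with 0.5% BSA. Compound added, then [³H]-5-HT (200 nM diluted stock). Uptake stopped at 20 min with two PBS washes, then scintillation counting. Activity relative to 10 µM paroxetine.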

hERG (KCNH2), sequence (Q12809 whole entry): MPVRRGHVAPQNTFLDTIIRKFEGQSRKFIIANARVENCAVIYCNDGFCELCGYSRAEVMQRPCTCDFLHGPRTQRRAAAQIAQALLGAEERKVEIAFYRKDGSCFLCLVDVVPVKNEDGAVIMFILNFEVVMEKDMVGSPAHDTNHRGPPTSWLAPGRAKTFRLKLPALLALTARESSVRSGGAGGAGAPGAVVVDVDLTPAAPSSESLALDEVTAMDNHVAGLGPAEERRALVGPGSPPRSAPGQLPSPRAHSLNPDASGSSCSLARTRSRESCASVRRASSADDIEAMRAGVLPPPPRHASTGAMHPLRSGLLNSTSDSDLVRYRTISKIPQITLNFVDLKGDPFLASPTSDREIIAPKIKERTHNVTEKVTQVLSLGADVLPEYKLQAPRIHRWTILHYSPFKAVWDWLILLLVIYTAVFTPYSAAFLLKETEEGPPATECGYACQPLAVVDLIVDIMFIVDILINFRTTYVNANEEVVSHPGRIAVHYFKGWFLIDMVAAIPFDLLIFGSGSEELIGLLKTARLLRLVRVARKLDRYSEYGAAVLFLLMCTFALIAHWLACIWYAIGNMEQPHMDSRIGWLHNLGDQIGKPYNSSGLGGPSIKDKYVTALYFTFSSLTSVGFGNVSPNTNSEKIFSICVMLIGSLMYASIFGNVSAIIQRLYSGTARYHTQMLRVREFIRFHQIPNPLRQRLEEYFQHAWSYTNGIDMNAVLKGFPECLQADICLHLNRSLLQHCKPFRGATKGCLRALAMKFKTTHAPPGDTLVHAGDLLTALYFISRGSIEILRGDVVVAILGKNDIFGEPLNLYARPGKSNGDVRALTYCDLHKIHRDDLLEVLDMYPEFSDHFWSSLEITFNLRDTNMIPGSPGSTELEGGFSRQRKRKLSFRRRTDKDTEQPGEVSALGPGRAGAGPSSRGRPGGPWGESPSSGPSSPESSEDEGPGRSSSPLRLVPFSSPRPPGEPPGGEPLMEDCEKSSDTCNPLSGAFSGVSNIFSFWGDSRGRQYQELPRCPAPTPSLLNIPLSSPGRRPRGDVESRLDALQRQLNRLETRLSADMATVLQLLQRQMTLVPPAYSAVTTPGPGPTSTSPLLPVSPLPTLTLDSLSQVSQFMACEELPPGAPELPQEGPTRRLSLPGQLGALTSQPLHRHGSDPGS
CYP2D6, sequence (P10635 whole entry): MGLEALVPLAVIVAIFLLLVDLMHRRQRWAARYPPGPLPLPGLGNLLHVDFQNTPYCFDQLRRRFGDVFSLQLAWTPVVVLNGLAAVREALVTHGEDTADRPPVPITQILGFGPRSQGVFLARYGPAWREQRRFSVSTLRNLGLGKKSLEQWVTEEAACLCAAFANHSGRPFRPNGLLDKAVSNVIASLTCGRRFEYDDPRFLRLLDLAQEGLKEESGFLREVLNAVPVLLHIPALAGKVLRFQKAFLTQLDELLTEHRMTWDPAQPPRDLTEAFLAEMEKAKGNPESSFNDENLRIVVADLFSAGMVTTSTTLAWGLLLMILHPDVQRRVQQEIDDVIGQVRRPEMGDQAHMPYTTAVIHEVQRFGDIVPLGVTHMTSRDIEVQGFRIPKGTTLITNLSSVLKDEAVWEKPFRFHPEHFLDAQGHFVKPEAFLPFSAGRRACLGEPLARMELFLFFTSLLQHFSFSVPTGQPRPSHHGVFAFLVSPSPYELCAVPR
Sodium-dependent noradrenaline transporter, sequence (P23975 whole entry): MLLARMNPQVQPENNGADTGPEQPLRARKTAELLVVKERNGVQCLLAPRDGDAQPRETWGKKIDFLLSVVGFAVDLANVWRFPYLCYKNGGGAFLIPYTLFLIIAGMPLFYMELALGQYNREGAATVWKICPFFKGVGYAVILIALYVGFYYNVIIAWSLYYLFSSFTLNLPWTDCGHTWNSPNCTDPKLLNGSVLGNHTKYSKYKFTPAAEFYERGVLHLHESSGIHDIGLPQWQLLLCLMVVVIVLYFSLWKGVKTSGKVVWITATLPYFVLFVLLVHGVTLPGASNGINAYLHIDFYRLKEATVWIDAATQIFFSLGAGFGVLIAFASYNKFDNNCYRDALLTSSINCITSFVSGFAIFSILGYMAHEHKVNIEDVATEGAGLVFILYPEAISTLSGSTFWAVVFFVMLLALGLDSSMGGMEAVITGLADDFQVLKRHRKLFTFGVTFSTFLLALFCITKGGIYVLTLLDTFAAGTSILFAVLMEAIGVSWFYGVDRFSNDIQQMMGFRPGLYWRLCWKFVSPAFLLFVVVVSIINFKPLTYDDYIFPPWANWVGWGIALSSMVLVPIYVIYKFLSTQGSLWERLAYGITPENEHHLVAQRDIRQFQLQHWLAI
Sodium-dependent serotonin transporter, sequence (P31645 whole entry): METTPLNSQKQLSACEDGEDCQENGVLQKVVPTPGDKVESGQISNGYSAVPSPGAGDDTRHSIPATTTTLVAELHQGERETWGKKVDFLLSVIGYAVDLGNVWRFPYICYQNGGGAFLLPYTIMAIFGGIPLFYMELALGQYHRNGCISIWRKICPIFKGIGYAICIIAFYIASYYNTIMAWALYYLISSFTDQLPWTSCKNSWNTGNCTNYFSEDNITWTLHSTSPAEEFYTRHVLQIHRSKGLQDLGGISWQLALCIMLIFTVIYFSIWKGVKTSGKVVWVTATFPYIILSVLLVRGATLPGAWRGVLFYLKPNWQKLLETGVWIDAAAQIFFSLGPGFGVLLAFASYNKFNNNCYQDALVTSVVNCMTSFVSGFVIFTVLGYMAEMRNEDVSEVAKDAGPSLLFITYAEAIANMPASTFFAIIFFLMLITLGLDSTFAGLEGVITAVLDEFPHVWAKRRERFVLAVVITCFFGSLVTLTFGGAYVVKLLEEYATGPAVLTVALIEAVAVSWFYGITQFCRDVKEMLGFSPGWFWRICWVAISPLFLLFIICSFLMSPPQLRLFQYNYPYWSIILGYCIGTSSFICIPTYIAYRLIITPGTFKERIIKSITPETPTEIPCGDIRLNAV
Sodium-dependent dopamine transporter, sequence (Q01959 whole entry): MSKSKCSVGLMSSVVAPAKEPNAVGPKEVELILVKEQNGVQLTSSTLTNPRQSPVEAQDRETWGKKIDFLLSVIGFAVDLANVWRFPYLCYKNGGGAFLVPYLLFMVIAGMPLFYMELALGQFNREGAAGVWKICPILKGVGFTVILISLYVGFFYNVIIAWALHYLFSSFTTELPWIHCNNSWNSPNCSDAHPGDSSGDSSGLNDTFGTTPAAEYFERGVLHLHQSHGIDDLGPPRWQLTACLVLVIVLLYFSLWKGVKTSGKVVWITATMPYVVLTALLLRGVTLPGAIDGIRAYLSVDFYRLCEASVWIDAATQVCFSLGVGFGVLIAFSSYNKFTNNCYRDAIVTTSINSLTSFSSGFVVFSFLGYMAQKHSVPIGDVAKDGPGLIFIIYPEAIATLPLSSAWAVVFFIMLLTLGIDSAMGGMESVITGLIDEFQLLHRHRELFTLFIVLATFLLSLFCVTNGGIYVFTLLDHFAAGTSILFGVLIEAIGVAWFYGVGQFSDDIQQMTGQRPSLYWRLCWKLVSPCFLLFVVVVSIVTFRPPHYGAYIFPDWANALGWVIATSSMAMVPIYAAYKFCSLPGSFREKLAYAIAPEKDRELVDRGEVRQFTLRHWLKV

For `COC[C@H](c1ccc(Cl)c(Cl)c1)C1CCNCC1.Cl`, the Activity [1] was 270%, the Activity [2] was 400% and the Activity [3] was 180%. For the same compound, the Activity [4] was “Dose-dependent effect”, the Activity [5] was “Dose-dependent effect” and the Activity [6] was “Dose-dependent effect”. For the same compound, the Activity [7] was “Active”, the Activity [8] was “Dose-dependent effect” and the minimal effective dose [9] was 10 mg/kg. For the same compound, the inhibition at 10 µM [10] was 48%, the inhibition at 20 min, 10 µM [11] was 14% and the IC50 [12] was 180 nM. The IC50 [13] was 15 nM and the IC50 [14] was 130 nM.

Compound `COC[C@@H](c1ccc(Cl)c(Cl)c1)C1CCNCC1.Cl` has a minimal effective dose [9] of 10 mg/kg, an inhibition at 10 µM [10] of 46% and an inhibition at 20 min, 10 µM [11] of 13%. The IC50 [12] was 470 nM, the IC50 [13] was 21 nM and the IC50 [14] was 5.7 nM.

With `CSCC(c1ccc(Cl)c(Cl)c1)C1CCNCC1.Cl` (racemic) the minimal effective dose [9] was 30 mg/kg, the inhibition at 10 µM [10] was 73% and the inhibition at 20 min, 10 µM [11] was 32%. The IC50 [12] was 79 nM, the IC50 [13] was 9.3 nM and the IC50 [14] was 9.1 nM.

Work on `CCSCC(c1ccc(Cl)c(Cl)c1)C1CCNCC1` (racemic) yielded an inhibition at 10 µM [10] of 94%, an inhibition at 20 min, 10 µM [11] of 55% and an IC50 [12] of 72 nM. For the same compound, the IC50 [13] was 8.7 nM and the IC50 [14] was 9.2 nM.

For `CS(=O)(=O)CC(c1ccc(Cl)c(Cl)c1)C1CCNCC1` (racemic), the inhibition at 10 µM [10] was 9%, the inhibition at 20 min, 10 µM [11] was 3.9% and the IC50 [12] was 2200 nM. It also gave an IC50 [13] of 200 nM and an IC50 [14] of 340 nM.

With `COC(=O)C(c1ccc(Cl)c(Cl)c1)C1CCNCC1` (racemic) the inhibition at 10 µM [10] was 56%, the inhibition at 20 min, 10 µM [11] was 13% and the IC50 [12] was 220 nM. The IC50 [13] was 18 nM and the IC50 [14] was 5.2 nM.

Compound `CCOC(=O)C(c1ccc(Cl)c(Cl)c1)C1CCNCC1` (racemic) has an inhibition at 10 µM [10] of 110%, an inhibition at 20 min, 10 µM [11] of 38% and an IC50 [12] of 97 nM. It also gave an IC50 [13] of 12 nM and an IC50 [14] of 9.3 nM.

Work on `CC(=O)C(c1ccc(Cl)c(Cl)c1)C1CCNCC1.Cl` (racemic) yielded a minimal effective dose [9] of 30 mg/kg, an inhibition at 10 µM [10] of 40% and an inhibition at 20 min, 10 µM [11] of 11%. It also gave an IC50 [12] of 180 nM, an IC50 [13] of 44 nM and an IC50 [14] of 21 nM.

Compound `CCC(=O)C(c1ccc(Cl)c(Cl)c1)C1CCNCC1` (racemic) has an inhibition at 10 µM [10] of 51%, an inhibition at 20 min, 10 µM [11] of 6.1% and an IC50 [12] of 100 nM. The IC50 [13] was 28 nM and the IC50 [14] was 18 nM.

`CCCC(=O)C(c1ccc(Cl)c(Cl)c1)C1CCNCC1` (racemic) was tested, and the inhibition at 10 µM [10] was 72%, the inhibition at 20 min, 10 µM [11] was 20% and the IC50 [12] was 26 nM. It also gave an IC50 [13] of 22 nM and an IC50 [14] of 37 nM.

`COCC(c1ccc2ccccc2c1)C1CCNCC1` (racemic) showed an inhibition at 10 µM [10] of 38%, an inhibition at 20 min, 10 µM [11] of 22% and an IC50 [12] of 1100 nM. It also gave an IC50 [13] of 36 nM and an IC50 [14] of 2.1 nM.

Work on `COCC(c1cccc(Cl)c1)C1CCNCC1` (racemic) yielded an inhibition at 10 µM [10] of 23%, an inhibition at 20 min, 10 µM [11] of 2% and an IC50 [12] of 2600 nM. The IC50 [13] was 98 nM and the IC50 [14] was 180 nM.

In the case of `COCC(c1ccc(Cl)cc1)C1CCNCC1` (racemic), the inhibition at 10 µM [10] is reported as 22%, the inhibition at 20 min, 10 µM [11] is reported as -2.8% and the IC50 [12] is reported as 1700 nM. The IC50 [13] was 130 nM and the IC50 [14] was 120 nM.

For `COCC(c1ccc(F)c(Cl)c1)C1CCNCC1` (racemic), the inhibition at 10 µM [10] was 24%, the inhibition at 20 min, 10 µM [11] was -18% and the IC50 [12] was 580 nM. For the same compound, the IC50 [13] was 70 nM and the IC50 [14] was 32 nM.

`CC(c1ccc(Cl)c(Cl)c1)C1CCNCC1.Cl` (racemic) was tested, and the minimal effective dose [9] was 3 mg/kg, the inhibition at 10 µM [10] was 72% and the inhibition at 20 min, 10 µM [11] was 27%. For the same compound, the IC50 [12] was 160 nM, the IC50 [13] was 25 nM and the IC50 [14] was 12 nM.

For `OCC(c1ccc(Cl)c(Cl)c1)C1CCNCC1` (racemic), the inhibition at 10 µM [10] was 12%, the inhibition at 20 min, 10 µM [11] was -1.5% and the IC50 [12] was 2400 nM. It also gave an IC50 [13] of 110 nM and an IC50 [14] of 79 nM.

For `COCC(c1ccc(Cl)c(Cl)c1)C1CCNCC1.Cl` (racemic), the minimal effective dose [9] was 3 mg/kg, the inhibition at 10 µM [10] was 42% and the inhibition at 20 min, 10 µM [11] was 5.7%. The IC50 [12] was 190 nM, the IC50 [13] was 14 nM and the IC50 [14] was 11 nM.

`CCOCC(c1ccc(Cl)c(Cl)c1)C1CCNCC1.Cl` (racemic) gave a minimal effective dose [9] of 3 mg/kg, an inhibition at 10 µM [10] of 89% and an inhibition at 20 min, 10 µM [11] of 44%. It also gave an IC50 [12] of 170 nM, an IC50 [13] of 28 nM and an IC50 [14] of 16 nM.
